Test results as given in ChEMBL document CHEMBL3244337, “Antiallergic activity of tetracyclic derivatives of quinoline-2-carboxylic acid. 2. Some benzothienoquinolinecarboxylic acids” (1978).

Legend:
Assay type in all cases: functional
[1] = test system: Rattus norvegicus; assay: Antiallergic activity in ip dosed Sprague-Dawley rat assessed as compound required to > 50% inhibition of egg albumin/Bordetulla pertusis antibody-induced passive sensitization treated 5 mins before induction by passive cutaneous anaphylaxis assay
How it was run: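 Passive cutaneous anaphylaxis in Sprague-Dawley rats. Intradermal anti-egg-albumin antibody was left for 24 h, then compound was given ip 5 min before iv antigen and Evans blue, with six animals per dose. Initial doses were 25, 10 or 5 mg/kg, then a descending series down to 0.156 mg/kg. MED is the lowest dose giving >50% inhibition of weal area versus untreated rats, p ≤ 0.05 (Student's t test).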

[2] = test system: Rattus norvegicus; assay: Antiallergic activity in ip dosed Sprague-Dawley rat assessed as compound inhibition of egg albumin/Bordetulla pertusis antibody-induced passive sensitization treated 5 mins before induction by passive cutaneous anaphylaxis assay; conditions: read-out: ID50 (the source's name)
How it was run: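 Rat antiserum against egg albumin, raised with Bordetella pertussis as adjuvant, was injected intradermally into the middorsal skin. Sensitization developed for 24 h. Compound was given ip 5 min before iv egg albumin plus Evans blue, at 10 to 0.156 mg/kg with six rats per dose. Blue-weal area was compared with untreated rats as % inhibition. ID50 was reported with 95% confidence limits.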

[3] = test system: Rattus norvegicus; assay: Ratio of DSCG MED to compound MED for antiallergic activity in ip dosed Sprague-Dawley rat assessed as compound inhibition of egg albumin/Bordetulla pertusis antibody-induced passive sensitization treated 5 mins before induction by passive cutaneous anaphylaxis assay

| SMILES | MED>50 [1] | ED50 [2] | Ratio [3] |
| --- | --- | --- | --- |
| COc1ccc2c(c1)-c1c(ccc3[nH]c(C(=O)O)cc(=O)c13)S2(=O)=O | 2.5 mg/kg |  |  |
| O=C(O)c1cc(=O)c2c3c(ccc2[nH]1)S(=O)(=O)c1c(Cl)cccc1-3 | 5 mg/kg |  |  |
| CSCc1c2[nH]c(C(=O)O)cc(=O)c2cc2sc3ccccc3c12 | >5 mg/kg |  |  |
| O=C(O)c1cc(=O)c2cc3sc4ccccc4c3c(Br)c2[nH]1 | >10 mg/kg |  |  |
| COc1cc2[nH]c(C(=O)O)cc(=O)c2c2c1S(=O)(=O)c1ccccc1-2 | 1.25 mg/kg |  |  |
| O=C(O)c1cc(=O)c2c(ccc3sc4c(Cl)cccc4c32)[nH]1 | >10 mg/kg |  |  |
| O=C(O)c1cc(=O)c2c3c(ccc2[nH]1)S(=O)(=O)c1ccc(F)cc1-3 | 5 mg/kg |  |  |
| COc1cc2[nH]c(C(=O)O)cc(=O)c2c2c1sc1ccccc12 | >10 mg/kg |  |  |
| O=C(O)c1cc(=O)c2ccc3sc4ccccc4c3c2[nH]1 | >10 mg/kg |  |  |
| O=C([O-])c1cc(=O)c2c(OCC(O)COc3cccc4oc(C(=O)[O-])cc(=O)c34)cccc2o1.[Na+].[Na+] [CROMOLYN SODIUM] |  | 2.6 mg/kg |  |
| O=C(O)c1cc(=O)c2cc3sc4ccccc4c3c(Cl)c2[nH]1 | >10 mg/kg |  |  |
| O=C(O)c1cc(=O)c2c(Cl)c3c(c(Cl)c2[nH]1)-c1ccccc1S3(=O)=O | 1.25 mg/kg |  |  |
| O=C(O)c1cc(=O)c2c3c(ccc2[nH]1)S(=O)(=O)c1ccc(Br)cc1-3 | >10 mg/kg |  |  |
| O=C(O)c1cc(=O)c2c3c(cc(Br)c2[nH]1)S(=O)(=O)c1ccccc1-3 | 2.5 mg/kg |  |  |
| O=C(O)c1cc(=O)c2c(ccc3c4ccccc4sc32)[nH]1 | >10 mg/kg |  |  |
| O=C(O)c1cc(=O)c2c3c(ccc2[nH]1)S(=O)(=O)c1ccc(Cl)cc1-3 | >10 mg/kg |  |  |
| O=C(O)c1cc(=O)c2cc3c(cc2[nH]1)S(=O)(=O)c1ccccc1-3 | 2.5 mg/kg |  |  |
| O=C(O)c1cc(=O)c2c(Cl)c3c(cc2[nH]1)-c1ccccc1S3(=O)=O | 0.312 mg/kg |  | 8 |
| O=C(O)c1cc(=O)c2ccc3c(c2[nH]1)S(=O)(=O)c1ccccc1-3 | >25 mg/kg |  |  |
| O=C(O)c1cc(=O)c2cc3c(c(Cl)c2[nH]1)-c1ccccc1S3(=O)=O | 0.625 mg/kg |  | 4 |
| COc1cc2c(c3c(=O)cc(C(=O)O)[nH]c13)-c1ccccc1S2(=O)=O | 1.25 mg/kg |  |  |
| O=C(O)c1cc(=O)c2c3c(c(Cl)cc2[nH]1)S(=O)(=O)c1ccccc1-3 | 2.5 mg/kg |  |  |
| O=C(O)c1cc(=O)c2c([nH]1)c(Br)cc1c2c2ccccc2[s+]1[O-] (stereo not drawn) | 2.5 mg/kg |  |  |

| SMILES | MED>50 [1] | ED50 [2] | Ratio [3] |
| --- | --- | --- | --- |
| O=C(O)c1cc(=O)c2cc3c(c(Br)c2[nH]1)-c1ccccc1S3(=O)=O | 1.25 mg/kg |  |  |
| Cc1cccc2c1S(=O)(=O)c1ccc3[nH]c(C(=O)O)cc(=O)c3c1-2 | 2.5 mg/kg |  |  |
| O=C(O)c1cc(=O)c2ccc3c(c2[nH]1)-c1ccccc1S3(=O)=O | 5 mg/kg |  |  |
| O=C(O)c1cc(=O)c2c(ccc3c2c2ccccc2[s+]3[O-])[nH]1 (stereo not drawn) |  | 0.3 mg/kg | 8 |
| O=C(O)c1cc(=O)c2cc3c(cc2[nH]1)-c1ccccc1S3(=O)=O | 2.5 mg/kg |  |  |
| O=C(O)c1cc(=O)c2cc3c(cc2[nH]1)c1ccccc1[s+]3[O-] (stereo not drawn) | 1.25 mg/kg |  |  |
| O=C(O)c1cc(=O)c2c(ccc3sc4ccc(Br)cc4c32)[nH]1 | >10 mg/kg |  |  |
| Cc1cccc2c1sc1ccc3[nH]c(C(=O)O)cc(=O)c3c12 | >5 mg/kg |  |  |
| Cc1c2c(cc3c(=O)cc(C(=O)O)[nH]c13)S(=O)(=O)c1ccccc1-2 | 1.25 mg/kg |  |  |
| O=C(O)c1cc(=O)c2c(ccc3sc4ccc(Cl)cc4c32)[nH]1 | >10 mg/kg |  |  |
| COc1cccc2c1sc1ccc3[nH]c(C(=O)O)cc(=O)c3c12 | >5 mg/kg |  |  |
| O=C(O)c1cc(=O)c2c(cc(Cl)c3sc4ccccc4c32)[nH]1 | >10 mg/kg |  |  |
| Cc1ccc2sc3ccc4[nH]c(C(=O)O)cc(=O)c4c3c2c1 | >10 mg/kg |  |  |
| COc1ccc2sc3ccc4[nH]c(C(=O)O)cc(=O)c4c3c2c1 | >5 mg/kg |  |  |
| O=C(O)c1cc(=O)c2c3c(ccc2[nH]1)-c1ccccc1S3(=O)=O | >10 mg/kg |  |  |
| O=C(O)c1cc(=O)c2c(ccc3sc4ccc(F)cc4c32)[nH]1 | >5 mg/kg |  |  |
| CCCCCCOc1ccc2c(c1)-c1c(ccc3[nH]c(C(=O)O)cc(=O)c13)S2(=O)=O | >10 mg/kg |  |  |
| O=C(O)c1cc(=O)c2c(ccc3sc4ccccc4c32)[nH]1 | 5 mg/kg |  |  |
| COc1cccc2c1S(=O)(=O)c1ccc3[nH]c(C(=O)O)cc(=O)c3c1-2 | 2.5 mg/kg |  |  |
| Cc1ccc2c(c1)-c1c(ccc3[nH]c(C(=O)O)cc(=O)c13)S2(=O)=O | 10 mg/kg |  |  |
| O=C(O)c1cc(=O)c2c3c(ccc2[nH]1)S(=O)(=O)c1ccccc1-3 |  | 1.3 mg/kg |  |
| O=C(O)c1cc(=O)c2cc3c(c(Cl)c2[nH]1)c1ccccc1[s+]3[O-] (stereo not drawn) | 1.25 mg/kg |  |  |
